These results are taken from ChEMBL document CHEMBL1156859, “Novel bis-2,2,6,6-tetramethylpiperidine (bis-TMP) and bis-mecamylamine antagonists at neuronal nicotinic receptors mediating nicotine-evoked dopamine release” (Bioorg Med Chem Lett, 2010).

pIC50: −log10 of the molar value.

Type in all cases: functional
A short description of assay [1]: Antagonist activity at nicotinic acetylcholine receptor in rat striatal slices assessed as inhibition of S-(-)-nicotine-induced [3H]dopamine release at 100 nM relative to control. The essentials:
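Probe assay on superfused rat striatal slices: 100 nM analog against 10 μM S-(−)-nicotine-evoked [3H]DA release. Inhibition is expressed as a percentage of the nicotine response without analog, i.e. the fractional release evoked under control conditions. Each value comes from at least 3 independent experiments, each in duplicate (n = 3 rats/analog).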

Assay [2] can be described thus: Antagonist activity at nicotinic acetylcholine receptor in rat striatal slices assessed as inhibition of S-(-)-nicotine-induced [3H]dopamine release. The essentials: (§1)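 Superfused rat striatal slices were stimulated with 10 μM S-(−)-nicotine, with analog present across 1 nM to 10 μM. Evoked [3H]DA overflow was expressed as a percent of tissue [3H] content and compared with nicotine alone. IC50 and Imax came from iterative nonlinear least-squares curve fitting, using 4-6 independent experiments.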

Assay [3] can be described thus: Antagonist activity at nicotinic acetylcholine receptor in rat striatal slices assessed as inhibition of S-(-)-nicotine-induced [3H]dopamine release relative to control. The essentials:
as §1

Turning to `Cc1ccc[n+](CCCC#Cc2cc(C#CCCC[n+]3cccc(C)c3)cc(C#CCCC[n+]3cccc(C)c3)c2)c1.[Br-].[Br-].[Br-]`, in assay [1], the inhibition at 0.1 µM was 40%. Moreover, in assay [2], the pIC50 is 9.70. Moreover, the Imax in assay [3] is 67%.
Turning to `Cc1ccc[n+](CCCCCCCCCCCC[n+]2cccc(C)c2)c1.[Br-].[Br-]`, the pIC50 in assay [2] was 8.70. Moreover, in assay [3], the Imax was determined as 78%.
Consider `CN(CCCC#Cc1cc(C#CCCCN(C)[C@@]2(C)[C@@H]3CC[C@@H](C3)C2(C)C)cc(C#CCCCN(C)[C@@]2(C)[C@@H]3CC[C@@H](C3)C2(C)C)c1)[C@@]1(C)[C@@H]2CC[C@@H](C2)C1(C)C`, for which the inhibition at 0.1 µM in assay [1] was determined as 73%. Moreover, the pIC50 in assay [2] was 6.97. Besides, in assay [3], the Imax is recorded as 62%.
As for `CC1(C)CCCC(C)(C)N1CCCCCCCCCCCCCN1C(C)(C)CCCC1(C)C`, in assay [1], the inhibition at 0.1 µM amounted to 56%. Further, the pIC50 in assay [2] was 8.66. Further, the Imax in assay [3] came to 87%.
For `CN(CCCCCCCCCCCN(C)[C@@]1(C)[C@@H]2CC[C@@H](C2)C1(C)C)[C@@]1(C)[C@@H]2CC[C@@H](C2)C1(C)C`, in that order: 35%, 6.50 and 90%.
In the case of `CC1(C)CCCC(C)(C)N1CCCCCCCCCCCCN1C(C)(C)CCCC1(C)C`, the inhibition at 0.1 µM in assay [1] was found to be 36%.
Same read-out and setting: the result for `CC1(C)CCCC(C)(C)N1CCCCCCCCCCCN1C(C)(C)CCCC1(C)C` reads 22%; that for `CC1(C)CCCC(C)(C)N1CCCCCCCCN1C(C)(C)CCCC1(C)C`, 18%.
Same read-out and setting: the result for `CC1(C)CCCC(C)(C)N1CCCCCCCCCCN1C(C)(C)CCCC1(C)C` reads 5%.
With `CN(CCCCCCCCCCCCCN(C)[C@@]1(C)[C@@H]2CC[C@@H](C2)C1(C)C)[C@@]1(C)[C@@H]2CC[C@@H](C2)C1(C)C`, the inhibition at 0.1 µM in assay [1] was 52%. Besides, the pIC50 in assay [2] was 7.34. The Imax in assay [3] turned out to be 83%.
